Screening data as filed in PubChem BioAssay.
Most compounds without a hit are left out; they make up all but 4.3% or so of the library.
NF-kB neuron act = NF-kB expression increase, human neuronal cells | 190,000 compounds, 1.6% hits | NF-kB reporter expression; hits give high values | AID 1239 | fold change at 12.5 µM; in the data active means fold change above about 3.3
FLuc stim CS = affects firefly luciferase, flagging false hits in luciferase stimulation screens; P08659; ATPlite luciferase biochemical, luminescence, 10 min; 0 = ATP-free wells, 1 = DMSO control; activation factor at 10 µM; 200,000 tested, under 10 active;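 active means luciferase activation factor, scaled between plate controls, of at least 2 with compound at 10 µM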
Target sequence (P08659 whole entry, looked up): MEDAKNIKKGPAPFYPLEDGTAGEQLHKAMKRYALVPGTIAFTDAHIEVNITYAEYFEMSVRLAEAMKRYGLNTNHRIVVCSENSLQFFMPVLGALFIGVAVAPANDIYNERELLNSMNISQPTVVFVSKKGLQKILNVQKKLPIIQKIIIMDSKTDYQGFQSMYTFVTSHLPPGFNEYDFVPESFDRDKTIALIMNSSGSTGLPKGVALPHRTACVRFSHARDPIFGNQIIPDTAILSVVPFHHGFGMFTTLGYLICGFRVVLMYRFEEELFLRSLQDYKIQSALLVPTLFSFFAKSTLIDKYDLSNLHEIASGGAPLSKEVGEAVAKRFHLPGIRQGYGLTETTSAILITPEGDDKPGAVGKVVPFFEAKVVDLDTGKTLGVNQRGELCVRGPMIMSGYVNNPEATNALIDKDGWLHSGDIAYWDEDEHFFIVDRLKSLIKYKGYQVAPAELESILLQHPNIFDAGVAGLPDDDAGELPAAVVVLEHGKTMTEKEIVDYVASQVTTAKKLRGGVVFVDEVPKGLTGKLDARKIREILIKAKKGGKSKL
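Assay system: Luciferase/luciferin detection reagent, cell-free biochemical luciferase assay / Read-out: luciferase activation / Benchmarks: No-ATP low control, compound-free enzyme-plus-ATP high control / Medium: PBS buffer for ATP / Detection: luminescence measurement of luciferase light output / Schedule: 10 min at ambient temperature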
FLuc inhib CS = inhibits firefly luciferase, flagging false hits in luciferase inhibition screens. ATPLite firefly luciferase biochemical luminescence, 10 min. inhibition, % at 10 µM. 200,000 compounds, 1.5% hits;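 active means inhibition above about 50% when tested at 10 µM, limit read from the data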
sdo1 growth = restores growth of sdo1-depleted yeast; S. cerevisiae sdo1-depleted JHY4D growth rescue, OD600 30 h; hits give high values; pdr5 snq2 efflux-pump mutant strain; z-score at 10 µM; 140,000 compounds, 0.21% hits; AID 817;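 active means z-score above 3 at both the 24 hr and the 30 hr optical density reads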;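 further: z-score against mean and SD of all compound wells on the same plate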
STAT1 activator = STAT1 signaling activation; NIH 3T3 STAT1-luciferase reporter, IFN-gamma, luminescence; 100% = IFN-gamma alone, no compound; activation (% of control), % at 5.5 µM; 200,000 compounds, 2.6% hits;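 active means activation above the screen-wide mean activation plus 3 SD, cut at about 130% in these data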;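 further: raw ratio to IFN-gamma control signal so 100% means no change and 0% no light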
APP 5'UTR act = activates APP 5'UTR luciferase reporter; SH-SY5Y APP 5'UTR luciferase reporter, luminescence; zero percent = DMSO vehicle wells; activation, % at 2 µM; 190,000 compounds, 1% hits;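 active means activation above a set limit, based on mean plus 3 SD of controls, cut at about 140% in these data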
The depositor's hits bear a star; · = no result given; [ ] = another dose, or the depositor's remark.

SMILES	NF-kB neuron act	FLuc stim CS	FLuc inhib CS	sdo1 growth	STAT1 activator	APP 5'UTR act
O=C(/C=C/Nc1ccc(F)cc1F)c1ccco1	4.9*	0	97*	·	28	152*
Cc1ccc(Nc2nc(CSc3nnc(-c4ccncc4)n3C)cs2)cc1	4.4*	0.1	90*	-1.7	94	87
O=C1C(Cl)=C(Nc2ccccc2O)C(=O)N1c1ccccc1	4.3*	0.9	6	0.07	82	46
Cc1cc(NC(=O)c2noc3c2CCCCC3)no1	1.3	0.8	21	1.1	122	31
CC1CCN(CCCCOc2ccccc2[N+](=O)[O-])CC1	1.1	1.1	-7	-0.53	102	5
NS(=O)(=O)c1cc2c(cc1Cl)NC=NS2(=O)=O	1.2	1.1	-7	0.41	106	-11
CCc1nnc(NC(=O)c2cc(S(=O)(=O)N3CCOCC3)ccc2N2CCCCC2)s1	1.1	1	-1	·	105	-10
Cc1sc2ncn(CC(=O)N3CCCCC3)c(=O)c2c1C	1.2	1	-2	·	108	-3
O=C(Nc1nc2ccccc2[nH]1)C12CC3CC(CC(C3)C1)C2	3.1	0.5	50*	-1.5	132*	79
O=C(NCc1ccccc1)C1=C[C@@H](c2coc3ccccc3c2=O)C[C@@H](OCc2ccc(CO)cc2)O1	1.7	1	-2	·	98	13
NC(=O)c1ccccc1N/C=C/C(=O)c1ccccc1	5.5*	0.1	89*	-0.79	91	132
Cc1cccc(NC(=O)c2ccc(OC3CSC3)cc2)c1	3.8*	0.2	80*	0.18	125	158*
CC1CCCN(Cc2nc(Cc3ccccc3Cl)no2)C1 (stereo unspecified)	1.2	1	-5	·	104	29
CCN(CC)S(=O)(=O)c1cc(C(=O)Nc2ccncc2)ccc1Cl	0.67	1	1	0.77	80	-1
CC1(C)N=C(N)N=C(N)N1c1ccc(F)cc1F	0.96	1.1	-8	-0.29	104	17
COc1ccccc1CNC(=O)CSc1ccsc1[N+](=O)[O-]	2.5	1	-1	·	137*	60
O=C(Cc1cccs1)Nc1ccc(-c2nc3ccccc3[nH]2)cc1	2.7	0.5	47	0.51	145*	152*
COC(=O)c1ccc(=O)n(CC(=O)c2ccc(Cl)cc2)c1	0.87	1.1	-5	·	102	5
Cc1cc(N/N=C/c2ccccc2O)nc(-c2ccccc2O)n1	0.97	0.4	61*	-1.6	95	-36
c1ccc2sc(SCc3ccc(-c4nnco4)cc3)nc2c1	4.2*	0.9	7	-0.41	119	121
COC(=O)c1ccccc1NC(=O)c1ccc(-c2ccc(Br)cc2)o1	0.75	1.1	-7	2.2	138*	-12
COc1cc(/C=N/Nc2nc(Nc3ccccc3)nc(N3CCCCC3)n2)ccc1OCC(=O)O	1.4	0.5	51*	·	103	16
Cc1nc2ccccc2nc1N1CCC(C)CC1	1.2	1	0	-0.46	107	-4
Cc1cc(C)cc(NC(=O)c2snc3c(=O)[nH]cnc23)c1	1.5	1.1	-5	1.2	96	-17
COc1ccccc1NC(=O)c1oc2ccc(C)cc2c1C	2.5	0.8	22	-0.91	129*	2
SMILES	NF-kB neuron act	FLuc stim CS	FLuc inhib CS	sdo1 growth	STAT1 activator	APP 5'UTR act
O=C(NN1C(=O)c2ccccc2NC1c1ccccn1)c1ccc([N+](=O)[O-])cc1 (stereo unspecified)	1.2	1	0	0.63	88	10
CC(=O)N1CCN(S(=O)(=O)c2cccc(C(=O)Nc3nccs3)c2)CC1	1.2	1	-4	·	131*	-9
c1ccc(CSc2ccc(-c3ccccn3)nn2)nc1	2.3	0.8	16	·	133*	77
COCCOC(=O)c1[nH]c2c(c1C)C(=O)C(C(=O)OC)C(C)C2 (stereo unspecified)	2.1	0.5	54*	0.36	117	9
CC(C)C(C(=O)NC1=NCCS1)c1ccc(Cl)cc1 (stereo unspecified)	1.1	1	2	·	100	4
Cc1ccc(C(=O)/C=C/c2cn(CN3CCN(C)CC3)c3ccccc23)cc1	7.3*	0.8	20	-2.6	122	76
O=C(NNS(=O)(=O)c1cccc(Cl)c1)c1cc(-c2ccc(F)cc2)nc2ccccc12	0.85	1	-2	·	108	-7
COC(=O)c1cc2c(s1)-c1ccccc1CC2	1.3	1	-3	0.02	120	30
COc1cc(-c2cc(C(=O)N3CCN(c4ccccn4)CC3)c3ccccc3n2)cc(OC)c1OC	0.35	·	·	0.04[4.4 µM]	79	-2
Cc1cccnc1NC(=O)Nc1ccc(F)cc1	2	0.9	5	0.33	136*	-2
O=C(N/C=C/c1ccccc1)Nc1ccc(Cl)cc1	1.3	0.9	6	-0.23	141*	58
COCCNC(=O)/C(C#N)=C/c1ccc2c(c1)OCO2	1.5	1	3	·	99	-9
Cc1nn(-c2ccccc2)c(Cl)c1/C=N/Nc1ccc(Cl)c(C(=O)O)c1	10*	0.1	87*	0.21	62	74
O=C(O)c1ccc(Nc2cnc3ccccc3n2)cc1	1.9	1	4	·	131*	5
CCC(C)(C)n1nnnc1C(c1cc2cc(C)cc(C)c2[nH]c1=O)N1CCN(C(=O)c2ccco2)CC1 (stereo unspecified)	0.94	1	-1	0.32	106	6
O=C(Nc1cccc(F)c1)c1ccc2c(c1)OCO2	3.5*	0.7	30	1.4	118	62
O=C(Oc1ccccc1O)c1cccc2ccccc12	3.5*	1.1	-8	·	109	-5
Cc1ccc(NC(=O)C(C)c2ccc(-c3ccccc3)c(F)c2)c(C)c1 (stereo unspecified)	0.99	0.9	5	0.68	97	-1
COc1ccc(-c2cc3nc(-c4ccccc4)cc(N4CCC(O)CC4)n3n2)cc1	0.51	1	-2	·	102	3
Cc1ccc(/C=N/N2CCN(c3ccccn3)CC2)cc1	2.2	1	4	·	142*	-2
CCOC(=O)c1c(NC(=O)c2c(-c3ccccc3)noc2C)sc(C)c1-c1ccccc1	0.71	1.1	-6	0.32	136*	-40
Cc1cccc2cc(C#N)c(SCC(=O)NCC3CCCO3)nc12 (stereo unspecified)	0.96	1	-1	-0.09	100	-18
CCc1cccc2c(C(=O)COC(=O)c3ccc(O)cc3)c[nH]c12	1.3	1.1	-7	-0.1	132*	1
Cc1cc2nc(-c3ccc(SCC(=O)Nc4nccs4)nc3)[nH]c2cc1C	1.7	0.7	33	-1.1	127	156*
CCOC(=O)C(=O)NC(C)CCc1ccccc1 (stereo unspecified)	1	1	-4	1.6	95	6
COC(=O)c1sc(NC(=S)NC(=O)c2ccccc2)nc1C	1	0.4	63*	-0.48	110	84
